Calls of active or inactive are those of the source. The calls are words filed in the database; no cut-off is given here.
How the values were obtained:
[1] = molecular target: T1, Neutrophil cytosol factor 1 (Homo sapiens, UniProt P14598); assay: Covalent inhibition of recombinant human His-tagged p47phox SH3A-B domain (151 to 285 residues) expressed in Escherichia coli BL21 (DE3) cells interaction with Cy5-p22phox149-162 incubated for 10 mins by fluorescence polarization competition assay
[2] = molecular target: T1, Neutrophil cytosol factor 1; assay: Binding affinity to recombinant human His-tagged p47phox SH3A-B domain (151 to 285 residues) expressed in Escherichia coli BL21 (DE3) cells assessed as protein aggregation by measuring increase in concentration-normalized scattering intensity by SAXS study analysis
Summary of the method: (§1)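 His-tag removed by HRV-3C protease. Protein (2-5.6 mg/mL, 130-370 μM final) was buffer-exchanged into 10 mM Hepes, 150 mM NaCl, 4% DMSO, pH 7.4, with 100 or 200 μM compound. Samples were held at 6 °C and measured at room temperature, λ 1.34 Å, q 0.01-0.5 Å−1. Fifteen to twenty 60 s frames were radially averaged, and buffer scattering was subtracted.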

[3] = molecular target: T1, Neutrophil cytosol factor 1; assay: Binding affinity to immobilized recombinant human His-tagged p47phox SH3A-B domain (151 to 285 residues) expressed in Escherichia coli BL21 (DE3) cells at 12.5 uM in presence of TCEP by SPR assay
Summary of the method: (§2)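 p47phox SH3A-B (residues 151-285) immobilized at 4684 RU by His capture then amine coupling; compound injected at 12.5 μM in HBS pH 7.4 (10 mM Hepes, 150 mM NaCl, 0.005% Tween) at 25 °C. Sensorgrams were blank- and reference-subtracted with DMSO calibration. Complex then exposed to 2 mM TCEP.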

[4] = molecular target: T1, Neutrophil cytosol factor 1; assay: Ratio of Ki for recombinant human His-tagged p47phox SH3A-B domain (151 to 285 residues) expressed in Escherichia coli BL21 (DE3) cells in presence of TCEP to Ki for recombinant human His-tagged p47phox SH3A-B domain (151 to 285 residues) expressed in Escherichia coli BL21 (DE3) cells by fluorescence polarization competition assay
Summary of the method: (§3)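 Heterologous competition FP. The compound was titrated as a 12-point two-fold series in duplicate against 1.25 μM p47phox SH3A-B and 5 nM Cy5-p22phox149-162. Buffer was HBS (50 mM Hepes, 150 mM NaCl, 0.005% Tween 20, pH 7.4), with or without TCEP. Incubation was 10 min or 2 h at room temperature before the FP read.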

[5] = molecular target: T1, Neutrophil cytosol factor 1; assay: Non-reversible binding affinity to immobilized recombinant human His-tagged p47phox SH3A-B domain (151 to 285 residues) expressed in Escherichia coli BL21 (DE3) cells assessed as slow dissociation rate at 12.5 uM by SPR assay; summary of the method: as §2
[6] = molecular target: T1, Neutrophil cytosol factor 1; assay: Binding affinity to recombinant human His-tagged p47phox SH3A-B domain (151 to 285 residues) expressed in Escherichia coli BL21 (DE3) cells assessed as protein aggregation by SAXS study analysis; conditions: TDE = time-dependent effect; summary of the method: as §1
[7] = molecular target: T1, Neutrophil cytosol factor 1; assay: Covalent inhibition of recombinant human His-tagged p47phox SH3A-B domain (151 to 285 residues) expressed in Escherichia coli BL21 (DE3) cells interaction with Cy5-p22phox149-162 incubated for 2 hrs by fluorescence polarization competition assay; summary of the method: as §3
[8] = molecular target: T1, Neutrophil cytosol factor 1; assay: Binding affinity to recombinant human His-tagged p47phox SH3A-B domain (151 to 285 residues) expressed in Escherichia coli BL21 (DE3) cells assessed as protein aggregation by measuring increase in SAXS-derived radius of gyration by SAXS study analysis; summary of the method: as §1
[9] = molecular target: T1, Neutrophil cytosol factor 1; assay: Covalent inhibition of recombinant human His-tagged p47phox SH3A-B domain (151 to 285 residues) expressed in Escherichia coli BL21 (DE3) cells interaction with Cy5-p22phox149-162 incubated for 10 mins in presence of TCEP by fluorescence polarization competition assay; summary of the method: as §3
[10] = molecular target: T1, Neutrophil cytosol factor 1; assay: Binding affinity to recombinant human His-tagged p47phox SH3A-B domain (151 to 285 residues) expressed in Escherichia coli BL21 (DE3) cells assessed as increase in protein molecular weight at 200 uM by ESI/LC-MS analysis
[11] = molecular target: T1, Neutrophil cytosol factor 1; assay: Binding affinity to recombinant human His-tagged p47phox SH3A-B domain (151 to 285 residues) expressed in Escherichia coli BL21 (DE3) cells assessed as protein aggregation by measuring increase in maximum dimensions of the particles by SAXS study analysis; summary of the method: as §1
[12] = molecular target: T1, Neutrophil cytosol factor 1; assay: Binding affinity to recombinant human His-tagged 15N-labeled p47phox SH3A-B domain (151 to 285 residues) expressed in Escherichia coli BL21 (DE3) cells assessed as compound interaction with protein at Cys196 in SH3A domain by NMR spectroscopy
[13] = molecular target: T1, Neutrophil cytosol factor 1; assay: Binding affinity to immobilized recombinant human His-tagged p47phox SH3A-B domain (151 to 285 residues) expressed in Escherichia coli BL21 (DE3) cells assessed as dissociation constant by SPR assay

T1 sequence (P14598 whole entry, the tested form may be a part): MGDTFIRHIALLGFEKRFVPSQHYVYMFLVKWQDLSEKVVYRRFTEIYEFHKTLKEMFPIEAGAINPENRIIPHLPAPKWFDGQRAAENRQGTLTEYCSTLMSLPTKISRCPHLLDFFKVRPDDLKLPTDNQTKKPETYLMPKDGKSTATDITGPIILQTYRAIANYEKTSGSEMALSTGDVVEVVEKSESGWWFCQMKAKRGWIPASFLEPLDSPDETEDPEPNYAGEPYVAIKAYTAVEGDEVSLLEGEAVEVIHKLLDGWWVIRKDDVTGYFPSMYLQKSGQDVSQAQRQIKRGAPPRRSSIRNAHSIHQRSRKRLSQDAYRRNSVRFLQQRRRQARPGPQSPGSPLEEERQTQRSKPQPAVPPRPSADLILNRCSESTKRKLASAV

Row | Structure (SMILES) | Ki ([1]; read-out: Ki) | further results
1 | Nc1ccc2cc(OCc3ccc(Cl)cc3)ccc2n1 | > 2000 µM | 
2 | Nc1ncccn1 | > 2000 µM | 
3 | Nc1cccc2cccnc12 [8-AMINOQUINOLINE] | > 2000 µM | 
4 | Nc1ccc2cc(OCc3ccccc3)ccc2n1 | > 2000 µM | 
5 | CC(=O)Nc1ccc2ccccc2n1 | > 2000 µM | 
6 | Nc1cc(OCc2ccc(Cl)cc2)c2ccccc2n1 | > 2000 µM | 
7 | Nc1ccc2cc(OCC3CCCCC3)ccc2n1 | > 2000 µM | 
8 | Cc1cc(N2CCN(C)CC2)c2ccccc2n1 | > 2000 µM | 
9 | O=c1c2ccccc2[se]n1-c1ccccc1 [EBSELEN] | 63 µM | Activity [2]: Active; Activity [3]: inactive; Ratio Ki [4]: > 10; Activity [5]: Active; Activity [6]: Tde; Ki [7]: 12 µM; Activity [8]: Active; Ki [9]: > 300 µM; Activity [10]: Active; Activity [11]: Active; Activity [12]: Active
10 | Nc1ccc2cccc(O)c2n1 | 1380 µM | 
11 | Nc1cnc2ccccc2c1 | > 2000 µM | 
12 | c1cc(N2CCNCC2)ccn1 | 302 µM | 
13 | Cc1cc(N2CCN(C(=O)OC(C)(C)C)CC2)c2ccccc2n1 | > 2000 µM | 
14 | Nc1ccnc2ccccc12 [QUINOLIN-4-AMINE] | 1520 µM | Kd [13]: 765 µM
15 | Nc1ccccn1 [2-AMINOPYRIDINE] | > 2000 µM | 
16 | Nc1cccc2ncccc12 | > 2000 µM | 
17 | Nc1cc(Cl)c2ccccc2n1 | > 2000 µM | 

Row | Structure (SMILES) | Ki ([1]; read-out: Ki) | further results
18 | Nc1cc(O)c2ccccc2n1 | > 2000 µM | 
19 | c1ccc2c(N3CCNCC3)cccc2c1 | 1520 µM | Kd [13]: 366 µM
20 | Nc1ccc2ccccc2c1 [NAPHTHYLAMINE] | > 2000 µM | 
21 | Oc1ccc2ccccc2n1 | > 2000 µM | 
22 | NCc1ccc2ccccc2n1 | > 2000 µM | 
23 | Cc1cc(N2CCNCC2)nc2ccccc12 | 1070 µM | 
24 | c1ccc2ncccc2c1 [QUINOLINE] | > 2000 µM | 
25 | Nc1ccc2cc(-c3ccc(Cl)cc3)ccc2n1 | > 2000 µM | 
26 | OCCOCCNc1ccc2ccccc2n1 | > 2000 µM | 
27 | CN1CCCN(Cc2ccc(CN)cc2)CC1 |  | Kd [13]: 418 µM; Ki [1]: Not Active
28 | COCCNc1ccc2ccccc2n1 | > 2000 µM | 
29 | Cc1ccc2ccccc2n1 [QUINALDINE] | > 2000 µM | 
30 | c1ccc2nc(N3CCNCC3)ccc2c1 [QUIPAZINE] | 1410 µM | Kd [13]: 420 µM
31 | Nc1ccc2cc(OCCOCCOCCOCCOc3ccc4nc(N)ccc4c3)ccc2n1 | 32.7 µM | 
32 | Cc1cc(N)c2ccccc2n1 | 1070 µM | Kd [13]: 521 µM
33 | Nc1ccc2ncccc2c1 | > 2000 µM | 
34 | Nc1ccc2cc(COc3ccc(Cl)cc3)ccc2n1 | > 2000 µM | 
